In ChEMBL document CHEMBL1629613, “Klebsiella pneumoniae OmpA confers resistance to antimicrobial peptides” (2009):
≈ marks a conversion by molar mass, not a printed value. Calls of active or inactive are those of the source. The calls are words filed in the database; no cut-off is given here.

Tests used:
Klebsiella pneumoniae [1] = experiment: Antimicrobial activity against Klebsiella pneumoniae 52145; assay type: functional
Klebsiella pneumoniae [2] = experiment: Antimicrobial activity against Klebsiella pneumoniae 52145 at 100 ug/disk by disk diffusion method; assay type: functional, organism-based
Procedure, shortened: (§1)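 Disk diffusion with SDS at 100 µg per disk.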

Klebsiella pneumoniae [3] = experiment: Antimicrobial activity against Klebsiella pneumoniae 52OmpA2 at 100 ug/disk by disk diffusion method; assay type: functional, organism-based; procedure, shortened: as §1
Klebsiella pneumoniae [4] = experiment: Antimicrobial activity against Klebsiella pneumoniae 52OmpA2 at 80 ug/disk by disk diffusion method; assay type: functional; settings: 52OmpA2, read-out: IZ
Procedure, shortened: (§2)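 Disk diffusion with novobiocin at 80 µg per disk. The diffusion halo was measured in cm and reported as mean ± error, with groups compared by P value.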

Klebsiella pneumoniae [5] = experiment: Antimicrobial activity against Klebsiella pneumoniae 52OmpA2Com; assay type: functional
Klebsiella pneumoniae [6] = experiment: Antimicrobial activity against Klebsiella pneumoniae 52OmpA2 assessed as decrease in bacterial survival after 1 hr; assay type: functional, organism-based
Procedure, shortened: (§3)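 Bacterial survival assay: cells were exposed to polymyxin B or protamine for 1 h, or to HNP-1 at a fixed 20 µg/ml for 3 h, and surviving bacteria were then counted. Polymyxin B curves are the mean ± SD of six samples from three independently grown batches. HNP-1 data are the mean ± SD of three experiments, each run in duplicate. Strains were compared by two-tailed t test.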

Klebsiella pneumoniae [7] = experiment: Antimicrobial activity against Klebsiella pneumoniae 52145 assessed as decrease in bacterial survival after 1 hr; assay type: functional, organism-based; procedure, shortened: as §3
Klebsiella pneumoniae [8] = experiment: Antimicrobial activity against Klebsiella pneumoniae 52OmpA2Com assessed as decrease in bacterial survival after 1 hr; assay type: functional, organism-based; procedure, shortened: as §3
Klebsiella pneumoniae [9] = experiment: Antimicrobial activity against wcaK2-deficient Klebsiella pneumoniae 52OmpA2 assessed as decrease in bacterial survival; assay type: functional, organism-based; procedure, shortened: as §3
Klebsiella pneumoniae [10] = experiment: Antimicrobial activity against wcaK2-deficient Klebsiella pneumoniae 52145 assessed as decrease in bacterial survival; assay type: functional, organism-based; procedure, shortened: as §3
Klebsiella pneumoniae [11] = experiment: Antimicrobial activity against Klebsiella pneumoniae 52145 by Etest; assay type: functional, organism-based
Klebsiella pneumoniae [12] = experiment: Antimicrobial activity against Klebsiella pneumoniae 52OmpA2Com by Etest; assay type: functional, organism-based
Klebsiella pneumoniae [13] = experiment: Antimicrobial activity against Klebsiella pneumoniae 52OmpA2 by Etest; assay type: functional, organism-based
Klebsiella pneumoniae [14] = experiment: Antimicrobial activity against Klebsiella pneumoniae 52145 at 80 ug/disk by disk diffusion method; assay type: functional, organism-based; procedure, shortened: as §2
Klebsiella pneumoniae [15] = experiment: Antimicrobial activity against Klebsiella pneumoniae 52145 assessed as induction of bacterial wall damage by propidium iodide staining-based fluorescence spectroscopy; assay type: functional, organism-based
Klebsiella pneumoniae [16] = experiment: Antimicrobial activity against Klebsiella pneumoniae 52OmpA2 assessed as induction of bacterial wall damage by propidium iodide staining-based fluorescence spectroscopy; assay type: functional, organism-based
Klebsiella pneumoniae [17] = experiment: Binding affinity to Klebsiella pneumoniae 52145 outer membrane assessed as amount of peptide bound at 16 ug/ml after 30 mins
Procedure, shortened: (§4)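 Bacteria were incubated with the peptide for 30 min, and the amount of peptide bound was then determined, expressed in µg/ml. Strains were compared by two-tailed t test.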

Klebsiella pneumoniae [18] = experiment: Binding affinity to Klebsiella pneumoniae 52OmpA2 outer membrane assessed as amount of peptide bound at 16 ug/ml after 30 mins; procedure, shortened: as §4
Klebsiella pneumoniae [19] = experiment: Binding affinity to wcaK2-deficient Klebsiella pneumoniae 52145 lipopolysaccharide assessed as amount of peptide bound at 16 ug/ml after 30 mins
Procedure, shortened: (§5)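 LPS was purified from capsule (CPS) mutants to avoid copurifying capsule. LPS at 50 µg/ml was incubated with polymyxin B at 16 µg/ml for 30 min, and the bound peptide was measured in µg/ml.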

Klebsiella pneumoniae [20] = experiment: Binding affinity to wcaK2-deficient Klebsiella pneumoniae 52OmpA2 lipopolysaccharide assessed as amount of peptide bound at 16 ug/ml after 30 mins; procedure, shortened: as §5
Klebsiella pneumoniae [21] = experiment: Antimicrobial activity against Klebsiella pneumoniae 52OmpAK36 harboring OmpA K36 mutant gene assessed as decrease in bacterial survival after 1 hr by coomassie blue staining; assay type: functional, organism-based
Klebsiella pneumoniae [22] = experiment: Antimicrobial activity against Klebsiella pneumoniae 52145 assessed as decrease in bacterial survival at 1 ug/ml pre-exposed for 1 hr during growth phase; assay type: functional, organism-based
Procedure, shortened: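 Cells were pretreated during growth with polymyxin B (final 1 µg/ml, 1 h), washed, and then tested for polymyxin B susceptibility by the same survival assay, alongside untreated cells. Values are the mean ± SD of six samples from three independently grown batches. Pretreated and untreated cells were compared by two-tailed t test.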

**Q.** With `CC1(C)S[C@@H]2[C@H](NC(=O)[C@H](N)c3ccc(O)cc3)C(=O)N2[C@H]1C(=O)O` [AMOXICILLIN] as the compound, how does the MIC (Klebsiella pneumoniae [1]) read?
**A.** Its MIC is 2 µg/mL (≈ 5.47 µM).

**Q.** With `CO/N=C(\C(=O)N[C@@H]1C(=O)N2C(C(=O)O)=C(COC(C)=O)CS[C@H]12)c1csc(N)n1` [CEFOTAXIME] as the compound, how does the MIC (Klebsiella pneumoniae [1]) read?
**A.** The MIC was 0.05 µg/mL (≈ 0.11 µM).

**Q.** `O=C(O)c1cn(C2CC2)c2cc(N3CCNCC3)c(F)cc2c1=O` [CIPROFLOXACIN] was tested. Which MIC (Klebsiella pneumoniae [1]) did it give?
**A.** Its MIC is 0.05 µg/mL (≈ 0.151 µM).

**Q.** How did the MIC (Klebsiella pneumoniae [1]) turn out when `C[C@@H](O)[C@H]1C(=O)N2C(C(=O)O)=C(SCCNC=N)C[C@H]12` [IMIPENEM ANHYDROUS] was run?
**A.** Its MIC is 0.05 µg/mL (≈ 0.167 µM).

**Q.** For `CO[C@@H]1[C@@H](OC(N)=O)[C@@H](O)[C@H](Oc2ccc3c(O)c(NC(=O)c4ccc(O)c(CC=C(C)C)c4)c(=O)oc3c2C)OC1(C)C` [NOVOBIOCIN], which Activity (Klebsiella pneumoniae [2]) is on record?
**A.** Its Activity is “inactive”.

**Q.** And the Activity (Klebsiella pneumoniae [3])?
**A.** Its Activity is “inactive”.

**Q.** What about the zone of inhibition at 80 µg/disc (Klebsiella pneumoniae [4]) of the same compound?
**A.** Its zone of inhibition at 80 µg/disc is 8.5 mm.

**Q.** What does the source list for GENTAMICIN?
**A.** MIC (Klebsiella pneumoniae [1]): 0.15 µg/mL; MIC (Klebsiella pneumoniae [5]): 0.15 µg/mL

**Q.** For POLYMYXIN B, which inhibition (Klebsiella pneumoniae [6]) is on record?
**A.** The inhibition was “Active”.

**Q.** And the Activity (Klebsiella pneumoniae [7])?
**A.** The Activity was “inactive”.

**Q.** What about the Activity (Klebsiella pneumoniae [8]) of the same compound?
**A.** Its Activity is “Active”.

**Q.** And the inhibition (Klebsiella pneumoniae [9])?
**A.** The inhibition was “Active”.

**Q.** What about the inhibition (Klebsiella pneumoniae [10]) of the same compound?
**A.** The inhibition was “Active”.

**Q.** And the MIC (Klebsiella pneumoniae [11])?
**A.** The MIC was 0.75 µg/mL.

**Q.** And the MIC (Klebsiella pneumoniae [12])?
**A.** Its MIC is 0.75 µg/mL.

**Q.** And the MIC (Klebsiella pneumoniae [13])?
**A.** The MIC was 0.31 µg/mL.

**Q.** What about the inhibition zone (IZ) (Klebsiella pneumoniae [14]) of the same compound?
**A.** Its inhibition zone (IZ) is 9 mm.

**Q.** What about the Activity (Klebsiella pneumoniae [15]) of the same compound?
**A.** Its Activity is “inactive”.

**Q.** What about the Activity (Klebsiella pneumoniae [16]) of the same compound?
**A.** Its Activity is “inactive”.

**Q.** What about the Activity (Klebsiella pneumoniae [17]) of the same compound?
**A.** The Activity was 7.4 µg/mL.

**Q.** And the Activity (Klebsiella pneumoniae [18])?
**A.** Its Activity is 8.1 µg/mL.

**Q.** And the Activity (Klebsiella pneumoniae [19])?
**A.** The Activity was 4.8 µg/mL.

**Q.** And the Activity (Klebsiella pneumoniae [20])?
**A.** The Activity was 4.4 µg/mL.

**Q.** And the inhibition (Klebsiella pneumoniae [21])?
**A.** Its inhibition is “inactive”.

**Q.** What about the Activity (Klebsiella pneumoniae [22]) of the same compound?
**A.** Its Activity is “inactive”.
